Shown are actives, neighbours in structure and some others; about 6.4% of the full set was active somewhere.
GRIN3A LBD mod: modulators (binders) of human NR3A ligand-binding domain; hit rate 2.5% among 340,000; NR3A LBD differential scanning fluorimetry, Tm shift; 0% = protein alone, 100% = glycine-bound protein; AID 1259313; Tm shift relative to glycine control, % at 25 µM;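 active = melting temperature shift of at least 10% of the positive control shift, at one fixed dose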
WT yeast gro inh: growth inhibition of WT yeast, mitochondrial fusion screen; hit rate 2.1% among 190,000; mitochondrial fusion phenotypic screen, WT strain; inhibition, % at 10 µM; in the data active = inhibition above about 58%; tested in S. cerevisiae
TbMetRS inhib: Trypanosoma brucei MetRS inhibition; purified T. brucei MetRS, ATP depletion, Kinase-Glo luminescence; inhibition, % at 11.9 µM; hit rate 0.4% among 360,000; AID 624268;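 active = inhibition above a per-plate cutoff of the control wells' mean inhibition plus 3 SD, cut at about 5.5% in these data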;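 note: 0% = DMSO wells median and 100% = median of wells with control inhibitor compound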
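Assay system: T. brucei methionyl-tRNA synthetase, purified | Medium: HEPES buffer with MgCl2, KCl, DTT, spermine, BSA, pyrophosphatase | Compound: 11.9 µM single point | Incubation: 15 min enzyme-compound preincubation, 2 h reaction, 10 min detection, 25 °C | Measured by: Kinase-Glo luciferase luminescence reporting remaining unconsumed ATP | Measure: % inhibition normalized to control-well medians | Replication: Singlicate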
CHOP inhibitor: blocks CHOP induction under ER stress; CHO-K1 CHOP-promoter luciferase, tunicamycin-induced, 15-18 h; inhibition, % at 10 µM; hit rate 3.8% among 220,000; AID 2732;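 active = compounds that reduced the stress-induced luciferase reporter signal by more than about 70% of percent inhibition, limit read from the data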;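 note: 0% = tunicamycin plus vehicle and 100% = wells without tunicamycin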
MPTP inh: blocks calcium-induced mitochondrial swelling; hit rate 1.4% among 360,000; isolated mouse mitochondria, Ca2+ swelling absorbance, 30 min; AID 602449; inhibition, % at 10 µM;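 active = inhibition of 50% or more, scaled per plate between neutral and stimulator controls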;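 note: 0% = DMSO wells given calcium and 100% = 1 mM EGTA wells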
EBV gp42 inh: blocks Epstein-Barr virus glycoprotein 42 binding; Q1HVG2; Fluorescence polarization binding assay, mP read-out; inhibition, % (tested at 21.74 µM); AID 1085; hit rate 0.42% among 220,000; in the data active = inhibition above about 50%
Target sequence (Q1HVG2 whole entry, looked up): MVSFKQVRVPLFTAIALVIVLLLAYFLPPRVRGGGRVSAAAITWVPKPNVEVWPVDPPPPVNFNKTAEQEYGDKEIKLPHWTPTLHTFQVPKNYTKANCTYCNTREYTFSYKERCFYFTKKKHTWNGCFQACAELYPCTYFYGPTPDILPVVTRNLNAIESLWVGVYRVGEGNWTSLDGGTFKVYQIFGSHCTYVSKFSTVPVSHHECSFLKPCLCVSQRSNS
MPTP counter: Rhodamine 123 counter-screen of mitochondrial pore hits; isolated mitochondria, membrane potential, Rhodamine 123 fluorescence; hit rate 78% among 5,000; shares compounds with MPTP inh; inhibition, % at 10 µM; AID 624504; in the data active = inhibition above about 22%;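 note: 0% = DMSO vehicle and 100% = positive control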
MPTP swell DR: dose response confirmation of mitochondrial permeability transition pore inhibitors; shares compounds with MPTP inh; isolated mitochondria swelling, absorbance; IC50, µM; hit rate 58% among 780; in the data active = IC50 below about 20 µM
MPTP counter DR: counter-screen for mitochondrial permeability transition pore inhibitors, dose response | shares compounds with MPTP inh | isolated mitochondria counterscreen, fluorescence read-out | IC50, µM | AID 651564 | hit rate 49% among 780; in the data active = IC50 below about 80 µM
An asterisk follows results filed as active; i = inactive; x = no result given.

SMILES	GRIN3A LBD mod	WT yeast gro inh	TbMetRS inhib	CHOP inhibitor	MPTP inh	EBV gp42 inh	MPTP counter	others
O=C(c1ccccc1F)N1CCCc2ccccc21	-1.8	x	-0.3	x	-1.5	x	x
CCOC(=O)c1c(NC(=O)Cn2nnc3ccccc32)sc2c1CCC(C)C2 (stereo not drawn)	-3.1	9.2	-0.4	49.3	3.8	-9.8	x
COc1ccc(CCNC(=O)c2cc(-c3ccc(Cl)c(Cl)c3)oc2C)cc1	4.9	40.4	-0.7	15.5	91.4*	0.9	90.9*
CC(=O)NC(=O)Nc1sc(=S)n(C)c1C	-1.4	0.8	-1.1	-14.2	-2.1	-8.8	x
C=CCN1C(=O)CSC1=Nc1ccc(O)cc1	-1.1	-23.1	-1.1	-7.8	0.1	-6.0	x
CC(CNC(=O)COc1ccccc1)OC(=O)Nc1ccc(Cl)c(Cl)c1 (stereo not drawn)	-6.7	82.1*	-0.9	7.7	89.0*	-3.3	88.0*
O=S1(=O)N[C@@H](CC2CCCCC2)COc2cc(Br)ccc21	-6.5	x	-2.0	x	-0.3	x	x
Cc1ccc(C2(CCNC(C)c3cccs3)CCOC(C(C)C)C2)cc1 (stereo not drawn)	2.1	26.2	-0.2	51.6	90.8*	6.5	-14.2	MPTP swell DR=12.3*;MPTP counter DR=59.3*
CCCCCCc1cc2cc(C(=O)NCc3ccccc3)c(=N)oc2cc1O	-3.1	12.5	0.0	3.9	86.5*	-28.9	73.7*
Cc1nc2sccn2c(=O)c1S(=O)(=O)NCc1ccccc1Cl	0.8	x	-0.2	x	-1.0	x	x
C=CCn1c(Sc2nncn2C)nc2c1c(=O)[nH]c(=O)n2C	0.1	13.9	-0.7	1.5	-0.7	-1.9	x
CC(C)Sc1nc2c(cnn2-c2ccc(F)cc2)c(=O)[nH]1	2.9	8.4	0.0	67.3	-0.4	-8.0	x
O=C(COC(=O)CNS(=O)(=O)/C=C/c1ccccc1)Nc1cc(S(=O)(=O)N2CCCCC2)ccc1Cl	-0.4	-5.5	-0.1	-3.6	70.5*	-4.7	13.8	MPTP swell DR=i;MPTP counter DR=10.8*
O=C(NNC(=S)Nc1cccc(Cl)c1)c1ccccc1OC(F)F	0.2	22.3	0.2	-3.1	86.5*	13.2	90.0*
COc1ccc(CCNc2ccc(N3C(=O)CC(C)C3=O)cc2[N+](=O)[O-])cc1OC (stereo not drawn)	-2.3	-9.3	-0.7	52.1	96.2*	2.8	81.7*
CCOC(=O)c1c(NC(=O)CSc2nnc(C)c(=O)[nH]2)sc(C)c1-c1ccc(C)cc1	-8.5	x	-0.3	-0.8	70.0*	-9.2	61.7*
COc1ccc(CNC(=O)c2c(O)c3cccc4c3n(c2=O)CCC4)cc1	-0.7	-2.8	-0.2	36.3	81.4*	-12.6	-13.6
Cc1ccc(-n2c(O)c(/C=N/Nc3ccc(S(=O)(=O)N4CCOCC4)cc3[N+](=O)[O-])c3ccccc3c2=O)c(C)c1	-1.1	34.2	-0.5	57.1	110.0*	6.4	39.9*
O=C(Nc1cccc(Cl)c1)Nc1cc(S(=O)(=O)N2CCCCC2)ccc1Cl	11.3*	49.0	-0.3	86.8*	84.2*	4.9	62.8*
C=CCOC(=O)/C(=C\C=C\c1ccccc1)NC(=O)c1ccccc1	-8.2	10.3	-0.5	15.8	2.2	-12.9	x
O=C(N/N=C/c1ccc(Cl)c([N+](=O)[O-])c1)c1cc(-c2ccccc2)nc2ccccc12	8.1	11.8	-0.3	-11.4	68.5*	6.7	75.2*
Cc1ccccc1CSCCNC(=S)Nc1ccccc1	-2.9	70.9*	-0.7	-8.1	56.9*	-5.2	78.4*
CCOc1ccc(C(=O)N/N=C(/C)C2C(=O)c3ccccc3C2=O)cc1	-0.8	-0.4	-0.7	-3.0	39.8	-11.7	x
Cn1c(-c2ccc(Br)o2)nc2cc(Br)ccc21	12.5*	0.9	-1.3	65.5	63.5*	6.6	-7.8	MPTP swell DR=i;MPTP counter DR=>80
CC(C)CC(=O)n1sc(NC(=O)c2ccccc2)nc1=O	-6.3	-30.2	-0.1	34.3	26.5	-4.6	x
SMILES	GRIN3A LBD mod	WT yeast gro inh	TbMetRS inhib	CHOP inhibitor	MPTP inh	EBV gp42 inh	MPTP counter	others
O=C(CSc1nc2cc(Cl)ccc2o1)Nc1ccc(N2CCOCC2)cc1	-13.8	-6.8	0.1	23.6	50.9*	-10.9	67.6*
COc1cccc(CNC(=O)c2cccs2)c1	0.8	x	-0.7	x	-1.5	x	x
COc1ccccc1-c1nn2c(C(F)(F)F)nnc2s1	-0.6	3.3	-1.4	-20.5	1.0	-3.4	x
Cc1nn(-c2ccccc2)c(Cl)c1/C=N/NC(N)=O	-2.1	x	-0.1	-2.8	0.6	-13.4	x
O=C(NC[C@@H]1CC[C@@H](Cc2ccc(-c3ccccc3)cc2)O1)Nc1ccc(Br)cc1	24.1*	x	-0.4	x	59.8*	x	95.7*
CCOC(=O)c1c(-c2ccccc2)oc2ccc(OCC(O)CN(C)C)cc12 (stereo not drawn)	-1.0	x	-0.2	x	98.8*	x	-13.4	MPTP swell DR=6.51*;MPTP counter DR=>80
CC(C)(C)c1csc(NC(=O)C2COc3ccccc3O2)n1 (stereo not drawn)	3.8	x	0.4	x	1.8	x	x
Cc1ccccc1/C=C1\SC(=S)N(/N=C/c2cc([N+](=O)[O-])ccc2O)C1=O	7.3	-10.5	0.0	18.9	79.9*	-19.8	45.0*
CC(=O)c1c(C)[nH]c(C(=O)Nc2nc(-c3ccc(Cl)cc3)cs2)c1C	-3.9	86.2*	-0.2	34.8	94.1*	-3.0	58.0*
COc1ccccc1CNC(=O)COc1cc2c(c3oc(=O)cc(C)c13)CCC(C)(C)O2	-0.5	x	1.4	x	0.0	x	x
N#C/C(=N\Nc1ccccc1Cl)C(=O)c1ccccc1	2.5	5.8	-0.8	-4.5	91.0*	-4.2	101.7*
O=C(Nc1cccnc1)c1ccccc1NS(=O)(=O)c1ccc(F)cc1	-7.0	-15.8	-0.4	25.6	5.7	-4.4	x
Cc1ccc(NC(=O)C2CC(=O)Nc3ncnn32)cc1Cl (stereo not drawn)	0.8	x	-0.1	-10.2	-0.1	-12.3	x
CC(=O)Nc1ccc(NC(=O)c2cc(-c3ccc(F)cc3C)n[nH]2)cc1	x	x	0.3	x	-2.8	x	x
COC(=O)C1=C(C)N(CC2CC2)C(=NCCN2CCOCC2)N[C@H]1c1ccccc1	0.1	x	-0.2	x	-0.5	x	x
Cc1cc(C(=O)CSc2nnc(-c3ccccc3F)o2)c(C)n1Cc1cccs1	-0.7	18.1	-0.2	37.7	53.9*	6.7	29.1*
Cc1cc2nc(CCN(Cc3cccnc3)C(=S)Nc3ccccc3)[nH]c2cc1C	-1.0	9.7	0.8	8.1	1.3	1.9	x
Cc1nn(-c2ccccc2)c(Cl)c1/C=C1\SC(=S)NC1=O	-5.3	49.8	0.2	-19.9	54.5*	-3.7	66.0*
C=CCC(C(=O)Oc1c(C(C)(C)C)cc(C)cc1C(C)(C)C)c1ccccc1 (stereo not drawn)	-2.7	x	0.0	x	55.3*	x	-8.7	MPTP swell DR=6.88*;MPTP counter DR=>80
CC(C)(C)c1ccc(C(=O)Nc2cccc([N+](=O)[O-])c2)cc1	-9.5	61.5*	0.2	50.5	95.4*	13.7	85.2*
O=C(NCc1nc2ccccc2[nH]1)C1=C[C@@H](c2ccc3c(c2)OCO3)C[C@@H](OCc2ccc(CO)cc2)O1	x	x	x	25.5	x	-3.3	x
